This is an account of results in article PMC8301577 (Clinical and Translational Science, 2021).

Where “and” joins values, the source holds several entries; their conditions need not be identical. Identical values can stand only once. Entries after “also recorded” stand apart in the source; their conditions may differ.

The subject of data set [1] is CES1 G143E. Conditions: cells transfected with the variant; cited from earlier work.
A short description of data set [2]: Single-dose. The class given is in vivo, human. Conditions: for CL: single oral dose 1 mg trandolapril, mean.
The nature of data set [3]: Stability of QC samples in human plasma. It counts as physicochemical. Conditions: autosampler 4°C for 48 h or 3 successive freeze (−20°C) and thaw cycles. Summed up:
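Plasma QC samples held both analytes at 30, 300 and 1000 pg/ml, five replicates each. They were extracted by solid phase with deuterated internal standards and quantified by LC-MS/MS. Processed samples were tested after 48 h in the autosampler at 4°C, and QC samples after three freeze (−20°C)/thaw cycles, following FDA bioanalytical validation guidance.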

The subject of data set [4] is healthy volunteers. As to the kind of experiment: Single-dose. The class given is in vivo, human. Summed up: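 Healthy non-smoking volunteers (8 CES1 G143E heterozygotes, 11 noncarriers) fasted overnight, then took a single 1 mg oral test compound dose with 240 ml water and fasted until 4 h post-dose. The maximal post-dose reduction was taken; mean ± SD.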
Data set [5] deals with ACE. Conditions: cited from earlier work.
For data set [6] the following is noted: cited from earlier work.
Where [7] appears, read: G/E, individual subjects (n=8), single oral dose 1 mg.
Where [8] appears, read: G/G, individual subjects (n=11), single oral dose 1 mg.
Where [9] appears, read: Mean ± SD (G/E), n=8, single oral dose 1 mg.
Where [10] appears, read: Mean ± SD (G/G), n=11, single oral dose 1 mg.

Turning to `CCOC(=O)[C@H](CCc1ccccc1)N[C@@H](C)C(=O)N1[C@H](C(=O)O)C[C@H]2CCCC[C@@H]21` [Trandolapril], the “catalytic activity of CES1 G143E on trandolapril activation” value in data set [1] is listed as “abolished; also recorded: completely impaired”. Besides, the values for the CL in data set [2] (CES1 143G/E (n=8)) and in data set [2] (CES1 143G/G (n=11)) were 1027.58 L/h and 893.90 L/h, respectively. Further, the “stability of processed and QC samples” value in data set [3] was “stable”. Further, the “DBP Max reduction” value in data set [4] (setting [7]) is 10 and 11 and 3 and 15 and 21 and 6 and 13; in data set [4] (setting [8]), 19 and 23 and 8 and 30 and 5 and 14 and 7 and 15 and 13; in data set [4] (setting [9]) it was 12 ± 6; in data set [4] (setting [10]), 15 ± 7. In addition, the “Heart rate Max reduction” value is 20 and 11 and 17 and 7 and 3 and 4 and 18 in data set [4] (setting [7]); 3 and −1 and 6 and 24 and 4 and −3 and 7 and 10 and 30 and 9 in data set [4] (setting [8]); 12 ± 7 in data set [4] (setting [9]); 9 ± 10 in data set [4] (setting [10]). Further, the “SBP Max reduction” value in data set [4] (setting [7]) was 11 and 12 and 6 and 5 and 4 and 33; in data set [4] (setting [8]), 32 and 23 and 10 and 16 and 12 and 7 and 5 and 11; in data set [4] (setting [9]) it was 11 ± 9; in data set [4] (setting [10]), 14 ± 8. Further, the “average maximum reduction of SBP in carriers less than in noncarriers” value in data set [4] (abstract, not statistically significant) is listed as ~ 22%. Further, the “changes in heart rate after trandolapril administration” value in data set [4] (noncarrier and carrier group) is recorded as “no significant changes”. The “time of maximal reduction of SBP and DBP after dosing” value in data set [4] (noncarrier group, single oral dose 1 mg) lay within 6 to 8 h. In data set [4] (p = 0.26, not statistically significant), the “maximum reduction of DBP in carrier group as percent of noncarrier group” value was found to be 80.0%. In data set [4] (p = 0.54, not statistically significant), the “maximum reduction of SBP in carrier group as percent of noncarrier group” value came out at 78.6%.

By Tmax is commonly meant the time at which the peak concentration occurs. On to `C[C@H](N[C@@H](CCc1ccccc1)C(=O)O)C(=O)N1[C@H](C(=O)O)C[C@H]2CCCC[C@@H]21` [Trandolaprilat, trandolaprilat], for which the “decrease of Cmax in G143E carriers relative to noncarriers” value in data set [2] (1 mg oral trandolapril, p = 0.17, not statistically significant) is given as 20%. Besides, the “decrease of AUC0–72 h in G143E carriers relative to noncarriers” value in data set [2] (1 mg oral trandolapril, p = 0.33, not statistically significant) was 15%. Also, the CL amounted to 9.96 L/h in data set [2] (CES1 143G/E (n=8)) and 12.20 L/h in data set [2] (CES1 143G/G (n=11)). Moreover, in data set [2] (human, plasma, po, 1 mg), the Tmax worked out at 6.7 h. The “potency at inhibiting ACE relative to parent compound trandolapril” value in data set [5] is “approximately eight times more potent”. Besides, the “stability of processed and QC samples” value in data set [3] was “stable”.

Turning to `CCOC(=O)[C@H](CCc1ccccc1)N[C@@H](C)C(=O)N1CCC[C@H]1C(=O)O` [enalapril], the “difference of PK parameters between G143E carriers and controls” value in data set [6] (Danish volunteers, 6 carriers and 16 noncarriers) is “no significant difference”.

Consider `C[C@H](N[C@@H](CCc1ccccc1)C(=O)O)C(=O)N1CCC[C@H]1C(=O)O` [enalaprilat], for which, in data set [6] (Finnish subjects, carriers = 10, noncarriers = 12, p = 0.049), the “decrease of AUC0‐∞ in G143E carriers” value is 20%.

Consider `COC(=O)C(c1ccccc1)C1CCCCN1` (centres unmarked) [methylphenidate], for which, in data set [6] (Danish volunteers, 6 carriers and 16 noncarriers, p < 0.0001), the “mean AUC0‐∞ higher in G143E carriers than in controls” value was 152.4%.

Consider `CCOC(=O)[C@H](CCc1ccccc1)N[C@@H](C)C(=O)N1Cc2ccccc2C[C@H]1C(=O)O` [quinapril], for which the “impact of G143E on PKs” value in data set [6] (Finnish subjects, carriers = 10, noncarriers = 12) is listed as “no significant impact”.
